Measured values published in ChEMBL document CHEMBL1125717, “Synthesis and biological evaluation of cyclopropyl analogues of 2-amino-5-phosphonopentanoic acid” (J Med Chem, 1991).
pIC50, pKi: −log10 of the molar value.

Key:
[1] = target: Glutamate NMDA receptor; test: Compound was tested in vitro for its inhibitory activity against N-methyl-D-aspartate glutamate receptor using [3H]MK-801; format: protein-complex assay
How it was run: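 Functional modulation assay on washed rat synaptic membranes pretreated with 0.04% v/v Triton X-100. Incubated 30 min at 25 °C with 5.0 nM [3H]MK-801, 10.0 nM L-glutamate and graded compound concentrations in 50 mM Tris/acetate, pH 7.4. Filter-bound radioactivity counted by scintillation. Nonspecific binding: 60 μM MK-801. IC50 from logit–log transformation. Mean ± SEM, ≥3 experiments in triplicate.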

[2] = Compound was tested in vitro for Non N-methyl-D-aspartate glutamate receptor binding using [3H]kainate; parameters: species or system Rattus norvegicus
How it was run: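 Triton X-100-treated (0.04%, 30 min, 37 °C), washed rat forebrain synaptic membranes (male Sprague–Dawley, 30–45 days), 0.25–0.35 mg/mL final in 50 mM Tris/acetate, pH 7.4. Incubated with 0.5 nM [3H]kainate for 60 min at 4 °C; bound ligand separated by centrifugation. Nonspecific binding: 0.1 mM kainate. IC50 by logit–log; Ki by Cheng–Prusoff. Mean ± SEM, ≥3 experiments in triplicate.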

[3] = target: Glutamate NMDA receptor; test: Compound was tested in vitro for N-methyl-D-aspartate glutamate receptor binding using [3H]L-glutamate; format: protein-complex assay
How it was run: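 Rat forebrain synaptic plasma membranes (male Sprague–Dawley, 30–45 days old) were pretreated with 0.04% Triton X-100 for 30 min at 37 °C and washed four times in 50 mM Tris/acetate, pH 7.4. Incubation: 10 nM [3H]-L-glutamate, membranes at 0.25–0.35 mg/mL final, 10 min at 4 °C, then filtration through PEI-treated filters. Nonspecific binding: 0.1 mM L-glutamate. IC50 by logit–log; Ki by Cheng–Prusoff. Mean ± SEM, ≥3 experiments in triplicate.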

[4] = Compound was tested in vitro for Non N-methyl-D-aspartate glutamate receptor binding using [3H]- -Kainate; parameters: species or system Rattus norvegicus
How it was run: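 Rat forebrain synaptic membranes (male Sprague–Dawley, 30–45 days old) were treated with 0.04% Triton X-100 for 30 min at 37 °C and washed in 50 mM Tris/acetate pH 7.4. Incubation used 0.5 nM [3H]kainate and graded compound concentrations, with 0.25–0.35 mg/mL membrane, for 60 min at 4 °C. Bound ligand was separated by centrifugation; 0.1 mM kainate defined nonspecific binding. IC50 was derived by logit–log and Ki by Cheng–Prusoff, from ≥3 triplicate experiments.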

SMILES | pIC50 [1] | pKi [2] | pKi [3] | pKi [4]
N[C@]1(C(=O)O)CC1CCP(=O)(O)O (some centres undefined) | 4.82 | < 4.00 | 4.73 | 
N[C@H](C[C@@H]1CC1P(=O)(O)O)C(=O)O (some centres undefined) | 5.57 | < 4.00 | 5.80 | 
NC(C(=O)O)C1CC1CCP(=O)(O)O (centres undefined) |  | < 4.00 | < 4.30 | 
O=C(O)[C@@H]1C[C@H](CP(=O)(O)O)CCN1 [SELFOTEL] | 6.85 | < 4.00 | 6.80 | 
N[C@@]1(C(=O)O)CC1CCP(=O)(O)O (some centres undefined) | 4.74 | < 4.00 | 4.57 | 
NC(C(=O)O)C1CC1CCCP(=O)(O)O (stereo in doubt; 33c) |  | < 4.00 | 4.90 | 
NC(C(=O)O)C1CC1CCCP(=O)(O)O (stereo in doubt; 33d) |  |  | < 4.30 | 
NC(C(=O)O)C1CC1CP(=O)(O)O (stereo in doubt; 13b) | 4.88 | < 4.00 | 5.02 | 
NC(CCCP(=O)(O)O)C(=O)O (centres undefined) |  |  | 6.38 | < 4.00
NC(C(=O)O)C1CC1CP(=O)(O)O (stereo in doubt; 13a) | 4.65 |  | 4.72 | 
